Source: ChEMBL document CHEMBL1140109, “Discovery of inhibitors of Escherichia coli methionine aminopeptidase with the Fe(II)-form selectivity and antibacterial activity” (J Med Chem, 2008)
pIC50: −log10 of the molar value. Values after ≈ are worked out from the molar mass of the structure shown. Active and inactive are the calls of the source. The rule behind the calls is not given here.

Columns and labels:
[1] = system: Escherichia coli BL21(DE3); test: Inhibition of Escherichia coli BL21(DE3) methionine aminopeptidase up to 100 uM in presence of Co(II) metal ions
Procedure, shortened: (§1)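 Purified apoenzyme (500 nM) in 50 mM MOPS pH 7.0 with 200 µM Met-AMC, activated by 50 µM FeCl2 plus 100 µM ascorbic acid (Fe), 10 µM CoCl2 (Co) or 20 µM MnCl2 (Mn), with serially diluted inhibitor. AMC release read by fluorescence (ex 360/em 460) at room temperature. IC50 from non-linear fit of percent inhibition versus concentration.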

[2] = system: Escherichia coli BL21(DE3); test: Inhibition of Escherichia coli BL21(DE3) methionine aminopeptidase up to 100 uM in presence of Mn(II) metal ions; procedure, shortened: as §1
[3] = system: Escherichia coli BL21(DE3); test: Inhibition of Escherichia coli BL21(DE3) methionine aminopeptidase up to 100 uM in presence of Fe(II) metal ions; procedure, shortened: as §1
[4] = system: Escherichia coli; test: Antibacterial activity against Escherichia coli AS19; format: functional, organism-based
Procedure, shortened: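 AS19 culture at 0.5 McFarland, exponential phase, diluted 1000-fold in Mueller Hinton medium containing 100 mM Tris pH 7.5, exposed to increasing inhibitor concentrations […]. Growth followed by absorbance at 600 nm every 5 min for 10 h at 37°C.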

[5] = Inhibition of Escherichia coli BL21(DE3) methionine aminopeptidase in presence of Mn(II) metal ions
Procedure, shortened: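 E. coli MetAP apoenzyme, recombinant from BL21(DE3), at 500 nM and metallated with 20 μM MnCl2. Contained 50 mM MOPS pH 7.0 and 200 μM Met-AMC, at room temperature. IC50 was derived by non-linear fit of percent inhibition versus concentration.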

[6] = Inhibition of Escherichia coli BL21(DE3) methionine aminopeptidase in presence of Fe(II) metal ions
Procedure, shortened: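 Purified BL21(DE3)-expressed E. coli MetAP apoenzyme at 500 nM, activated with 50 μM FeCl2 plus 100 μM ascorbic acid. Buffer was 50 mM MOPS pH 7.0 with 200 μM Met-AMC, at room temperature. Hydrolysis was followed by fluorescence (ex 360/em 460 nm) at serially diluted inhibitor concentrations. IC50 was obtained by non-linear curve fit of percent inhibition.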

[7] = system: Escherichia coli; test: Antibacterial activity against Escherichia coli D22; format: functional, organism-based
Procedure, shortened: (§2)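 Exponential-phase culture at 0.5 McFarland diluted 1000-fold in Mueller Hinton medium with 100 mM Tris pH 7.5, mixed with inhibitor at increasing concentrations plus resazurin (110 µM final). Fluorescence (ex 530/em 590) read every 5 min for 10 h at 37°C.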

[8] = system: Bacillus subtilis; test: Antibacterial activity against Bacillus subtilis; format: functional, organism-based; procedure, shortened: as §2
[9] = system: Priestia megaterium; test: Antibacterial activity against Bacillus megaterium; format: functional, organism-based; procedure, shortened: as §2
[10] = Inhibition of Escherichia coli BL21(DE3) methionine aminopeptidase in presence of Co(II) metal ions
Procedure, shortened: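 Recombinant E. coli MetAP apoenzyme purified from BL21(DE3) cells, used at 500 nM and activated with 10 μM CoCl2. Buffer was 50 mM MOPS pH 7.0 with 200 μM Met-AMC substrate, at room temperature. AMC release was read by fluorescence (ex 360/em 460 nm) across serially diluted inhibitor. IC50 came from non-linear fitting of percent inhibition.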

SMILES | Activity [1] | Activity [2] | Activity [3] | pIC50 [4] | pIC50 [5] | pIC50 [6] | MIC [4] [µg/mL] | pIC50 [7] | MIC [7] [µg/mL] | pIC50 [8] | MIC [8] [µg/mL] | pIC50 [9] | MIC [9] [µg/mL] | pIC50 [10]
Cc1nc(-c2ccc(N)c([N+](=O)[O-])c2)cs1 | inactive | inactive | inactive | 3.69 |  |  |  |  |  |  |  |  |  | 
Nc1nc(-c2ccc(O)c(O)c2)cs1 |  |  |  | 3.84 | < 4.00 | 5.18 | 39 (≈ 187 µM) | 4.40 | 11 (≈ 52.8 µM) | 4.54 | 13 (≈ 62.4 µM) | 4.43 | 26 (≈ 125 µM) | < 4.00
Cc1cc(-c2ccc(O)c(O)c2)c(C)s1 |  |  |  | 4.73 | < 4.00 | 5.13 | 9 (≈ 40.9 µM) | 5.43 | 4 (≈ 18.2 µM) | 4.78 | 5 (≈ 22.7 µM) | 4.80 | 5 (≈ 22.7 µM) | < 4.00
Cc1ccc(-c2ccc(O)c(O)c2)s1 |  |  |  | 4.06 | 4.55 | 4.49 | 60 (≈ 291 µM) | 4.41 | 18 (≈ 87.3 µM) | 4.60 | 10 (≈ 48.5 µM) | 4.59 | 10 (≈ 48.5 µM) | 4.29
Cc1sc(C)c(-c2ccc(O)c(O)c2)c1Br |  |  |  | 4.97 | 5.68 | 5.51 | 5 (≈ 16.7 µM) | 5.11 | 9 (≈ 30.1 µM) | 4.89 | 8 (≈ 26.7 µM) | 4.76 | 10 (≈ 33.4 µM) | 5.62
Oc1ccc(-c2ccsc2)cc1O |  |  |  | 4.52 | 4.56 | 5.42 | 15 (≈ 78 µM) | 5.70 | 2 (≈ 10.4 µM) | 4.80 | 9 (≈ 46.8 µM) | 4.72 | 10 (≈ 52 µM) | 4.39
CCc1ccsc1-c1ccc(O)c(O)c1 |  |  |  | 4.81 |  | 4.89 | 5 (≈ 22.7 µM) | 4.93 | 6 (≈ 27.2 µM) | 4.66 | 7 (≈ 31.8 µM) | 4.56 | 11 (≈ 49.9 µM) | 4.20
O=C(NC1CC1)c1ccsc1-c1ccc(O)c(O)c1 |  |  |  | 3.94 | < 4.00 | 5.11 | 113 (≈ 410 µM) | 3.60 | 151 (≈ 548 µM) | 3.96 | 56 (≈ 203 µM) | 4.27 | 79 (≈ 287 µM) | < 4.00
Oc1ccc(-c2ccc(Cl)s2)cc1O |  |  |  | 4.81 | 4.35 | 4.89 | 7 (≈ 30.9 µM) | 5.12 | 3 (≈ 13.2 µM) | 5.15 | 2 (≈ 8.82 µM) | 5.20 | 2 (≈ 8.82 µM) | < 4.00
Oc1ccc(-c2nccs2)cc1O |  |  |  | 3.63 | < 4.00 | 4.78 | 198 (≈ 1020 µM) | 4.01 | 66 (≈ 342 µM) | 3.40 | 193 (≈ 999 µM) | 3.65 | 112 (≈ 580 µM) | < 4.00
N#Cc1ccc(-c2ccc(O)c(O)c2)s1 |  |  |  | 4.70 | 4.52 | 4.83 | 11 (≈ 50.6 µM) | 4.35 | 15 (≈ 69 µM) | 4.84 | 13 (≈ 59.8 µM) | 4.82 | 9 (≈ 41.4 µM) | 4.44
CCCc1ccsc1-c1ccc(O)c(O)c1 |  |  |  | 4.81 | 4.46 | 4.85 | 4 (≈ 17.1 µM) | 4.37 | 19 (≈ 81.1 µM) | 4.83 | 4 (≈ 17.1 µM) | 4.81 | 6 (≈ 25.6 µM) | 4.00
Oc1ccc(-c2sccc2CCBr)cc1O |  |  |  | 4.95 | 4.65 | 5.14 | 5 (≈ 16.7 µM) | 4.07 | 51 (≈ 170 µM) | 4.60 | 10 (≈ 33.4 µM) | 4.68 | 14 (≈ 46.8 µM) | 4.85
Cc1nc(C(=O)NC(C)C)c(-c2ccc(O)c(O)c2)s1 |  |  |  | 3.94 | < 4.00 | 4.81 | 121 (≈ 414 µM) | 4.03 | 73 (≈ 250 µM) | 3.73 | 125 (≈ 428 µM) | 3.76 | 122 (≈ 417 µM) | < 4.00
Cc1nc(C(=O)NC2CC2)c(-c2ccc(O)c(O)c2)s1 |  |  |  | 3.90 | 4.00 | 4.95 | 138 (≈ 475 µM) | 3.78 | 103 (≈ 355 µM) | 3.95 | 51 (≈ 176 µM) | 4.12 | 62 (≈ 214 µM) | 4.03
CCCCc1ccsc1-c1ccc(O)c(O)c1 |  |  |  | 4.91 | 4.32 | 5.04 | 5 (≈ 20.1 µM) | 4.87 | 5 (≈ 20.1 µM) | 5.11 | 3 (≈ 12.1 µM) | 5.12 | 3 (≈ 12.1 µM) | < 4.00
Oc1ccc(-c2cc(Cl)sc2Cl)cc1O |  |  |  | 5.21 | 4.31 | 4.69 | 3 (≈ 11.5 µM) | 5.14 | 2 (≈ 7.66 µM) | 5.22 | 2 (≈ 7.66 µM) | 5.30 | 1 (≈ 3.83 µM) | 4.20
O=C(NC1CC1)c1ccc(-c2ccc(O)c(O)c2)s1 |  |  |  | 3.96 | 4.47 | 4.62 | 78 (≈ 283 µM) | 3.62 | 105 (≈ 381 µM) | 3.68 | 122 (≈ 443 µM) | 3.88 | 85 (≈ 309 µM) | 4.55
Oc1ccc(-c2cccs2)cc1O |  |  |  | 4.48 | 4.80 | 5.29 |  | 5.40 | 3 (≈ 15.6 µM) | 4.79 | 7 (≈ 36.4 µM) | 4.67 | 9 (≈ 46.8 µM) | 4.63
